What was measured:
[1] = test system: Mycobacterium tuberculosis; assay: Antitubercular activity against Mycobacterium tuberculosis Spec.192 assessed as inhibition of microbial growth by classical test tube method; assay type: functional
Summary of the method: (§1)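 Classical test-tube serial dilution in Youmans' modified Proskauer–Beck liquid medium with 10% bovine serum. Inoculum came from 14-day-old cultures. Compounds were given as DMSO solutions (stock 10 mg/ml), diluted geometrically in medium to 3.1–100 µg/ml, and incubated at 37 °C. MIC is the minimum concentration inhibiting growth relative to a no-compound control.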

[2] = test system: Staphylococcus epidermidis; assay: Antibacterial activity against Staphylococcus epidermidis ATCC 35984/RP62A assessed as bacterial growth inhibition measured after 18 hrs by two-fold serial microdilution method; assay type: functional
Summary of the method: (§2)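 Two-fold serial broth microdilution in MH II medium following modified CLSI procedures. Compounds were dissolved in DMSO and diluted in medium to at most 1% solvent, tested from 0.03125 to 512 μg/ml. Final inoculum 10^6 CFU/ml. MIC was taken as the lowest concentration with no visible growth after 18 h at 35 °C.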

[3] = test system: Mycobacterium tuberculosis; assay: Antitubercular activity against Mycobacterium tuberculosis H37Rv ATCC 25618 assessed as inhibition of microbial growth by classical test tube method; assay type: functional; summary of the method: as §1
[4] = test system: Klebsiella pneumoniae; assay: Antibacterial activity against Klebsiella pneumoniae ATCC 10031 assessed as bacterial growth inhibition measured after 18 hrs by two-fold serial microdilution method; assay type: functional; summary of the method: as §2
[5] = test system: Escherichia coli; assay: Antibacterial activity against Escherichia coli ATCC 25922 assessed as bacterial growth inhibition measured after 18 hrs by two-fold serial microdilution method; assay type: functional; summary of the method: as §2
[6] = test system: Staphylococcus aureus; assay: Antibacterial activity against Staphylococcus aureus NCTC 4163 assessed as bacterial growth inhibition measured after 18 hrs by two-fold serial microdilution method; assay type: functional; summary of the method: as §2
[7] = test system: Pseudomonas aeruginosa; assay: Antibacterial activity against Pseudomonas aeruginosa PAO1 assessed as bacterial growth inhibition measured after 18 hrs by two-fold serial microdilution method; assay type: functional; summary of the method: as §2
[8] = test system: Pseudomonas aeruginosa; assay: Antibacterial activity against Pseudomonas aeruginosa NCTC 6749 assessed as bacterial growth inhibition measured after 18 hrs by two-fold serial microdilution method; assay type: functional; summary of the method: as §2
[9] = test system: Proteus vulgaris; assay: Antibacterial activity against Proteus vulgaris NCTC 4635 assessed as bacterial growth inhibition measured after 18 hrs by two-fold serial microdilution method; assay type: functional; summary of the method: as §2
[10] = test system: Staphylococcus epidermidis; assay: Antibacterial activity against Staphylococcus epidermidis ATCC 1457 assessed as bacterial growth inhibition measured after 18 hrs by two-fold serial microdilution method; assay type: functional; summary of the method: as §2
[11] = test system: Staphylococcus epidermidis; assay: Antibacterial activity against Staphylococcus epidermidis ATCC 12228 assessed as bacterial growth inhibition measured after 18 hrs by two-fold serial microdilution method; assay type: functional; summary of the method: as §2
[12] = test system: Staphylococcus aureus; assay: Antibacterial activity against Staphylococcus aureus ATCC 6538 assessed as bacterial growth inhibition measured after 18 hrs by two-fold serial microdilution method; assay type: functional; summary of the method: as §2
[13] = test system: Mycobacterium avium; assay: Antimycobacterial activity against Mycobacterium avium assessed as inhibition of microbial growth incubated for 1 week by MABA method; assay type: functional; conditions: 168 h, time 1 weeks
Summary of the method: (§3)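 Microplate Alamar Blue assay in Middlebrook 7H9 broth with 10% OADC. Inoculum from fresh LJ culture was adjusted to McFarland 1 and diluted 1:20. DMSO stocks were two-fold serially diluted to final 0.125–512 µg/ml, with growth and sterile controls. Plates ran 1 week at 37 °C, then Alamar blue was added for 24 h. MIC is the lowest concentration preventing the blue-to-pink change.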

[14] = test system: Mycobacterium scrofulaceum; assay: Antibacterial activity against Mycobacterium scrofulaceum assessed as inhibition of microbial growth incubated for 1 week by MABA method; assay type: functional; conditions: 168 h, time 1 weeks
Summary of the method: (§4)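 Microplate Alamar Blue assay using two-fold serial microdilution in Middlebrook 7H9 broth with 10% OADC, compounds 0.125–512 µg/ml from DMSO stocks. Inoculum came from fresh LJ culture, was adjusted to McFarland 1 and diluted 1:20. Plates were incubated 1 week at 37 °C, Alamar blue was added and plates were re-incubated 24 h. MIC was the lowest concentration preventing the blue-to-pink change. Each plate carried growth and sterile controls.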

[15] = test system: Mycobacterium tuberculosis; assay: Antitubercular activity against Mycobacterium tuberculosis H37Rv ATCC 25618 assessed as inhibition of microbial growth incubated for 1 week by MABA method; assay type: functional; conditions: H37Rv ATCC 25618, 168 h, time 1 weeks; summary of the method: as §3
[16] = test system: Mycolicibacterium fortuitum; assay: Antibacterial activity against Mycobacterium fortuitum assessed as inhibition of microbial growth incubated for 1 week by MABA method; assay type: functional; conditions: 168 h, time 1 weeks; summary of the method: as §4
[17] = test system: Mycobacterium intracellulare; assay: Antimycobacterial activity against Mycobacterium intracellulare assessed as inhibition of microbial growth incubated for 1 week by MABA method; assay type: functional; conditions: 168 h, time 1 weeks; summary of the method: as §4
[18] = test system: V79; assay: Cytotoxicity against Chinese Hamster V79 cells assessed as reduction in cell viability measured after 72 hrs by MTT assay; assay type: cell-based; conditions: Cricetulus griseus, V79, 72 h
Summary of the method: (§5)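 MTT viability assay on cells grown in DMEM with 10% heat-inactivated FBS, penicillin/streptomycin and 20 mM HEPES at 37 °C/5% CO2. Cells were seeded at 1×10^4 per well and allowed to adhere for 24 h, then the medium was refreshed. Compounds were added at 20–140 μM for 72 h at 37 °C, followed by MTT (0.5 mg/mL in serum-free medium) for 4 h. Untreated cells served as control. IC50 is the concentration giving 50% growth inhibition versus control.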

[19] = test system: Mycobacterium tuberculosis; assay: Antitubercular activity against Mycobacterium tuberculosis Spec.192 assessed as inhibition of microbial growth incubated for 1 week by MABA method; assay type: functional; conditions: Mycobacterium tuberculosis, 192, 168 h; time 1 weeks; summary of the method: as §3
[20] = test system: Mycobacterium xenopi; assay: Antibacterial activity against Mycobacterium xenopi assessed as inhibition of microbial growth incubated for 1 week by MABA method; assay type: functional; conditions: 168 h, time 1 weeks; summary of the method: as §4
[21] = test system: HaCaT; assay: Cytotoxicity against human HaCaT cells assessed as reduction in cell viability at 100 uM measured after 72 hrs by MTT assay; assay type: cell-based; summary of the method: as §5
[22] = test system: V79; assay: Cytotoxicity against Chinese Hamster V79 cells assessed as reduction in cell viability at 100 uM measured after 72 hrs by MTT assay; assay type: cell-based, Cricetulus griseus; conditions: v79, 72 h; summary of the method: as §5
[23] = test system: Mycobacterium kansasii; assay: Antibacterial activity against Mycobacterium kansasii assessed as inhibition of microbial growth incubated for 1 week by MABA method; assay type: functional; conditions: 168 h, time 1 weeks; summary of the method: as §4
[24] = test system: HaCaT; assay: Cytotoxicity against human HaCaT cells assessed as reduction in cell viability measured after 72 hrs by MTT assay; assay type: cell-based; summary of the method: as §5
[25] = test system: Mycobacterium scrofulaceum; assay: Potency index, ratio of isoniazid MIC to test compound MIC for antibacterial activity against Mycobacterium scrofulaceum assessed as inhibition of microbial growth incubated for 1 week by MABA method; assay type: functional; conditions: time 1 weeks

COc1ccc(NC(=S)Nc2ccccc2Cl)cc1
MIC [1]: 25 µg/mL
MIC [2]: > 256 µg/mL
MIC [3]: 25 µg/mL
MIC [4]: > 256 µg/mL
MIC [5]: > 256 µg/mL
MIC [6]: > 256 µg/mL
MIC [7]: > 256 µg/mL
MIC [8]: > 256 µg/mL
MIC [9]: > 256 µg/mL
MIC [10]: > 256 µg/mL
MIC [11]: > 256 µg/mL
MIC [12]: > 256 µg/mL

COc1ccc(Nc2nnnn2-c2ccc(Br)cc2)cc1
MIC [13]: > 512 µg/mL
MIC [14]: 256 µg/mL
MIC [15]: 16 µg/mL
MIC [2]: > 256 µg/mL
MIC [16]: > 512 µg/mL
MIC [4]: > 256 µg/mL
MIC [5]: > 256 µg/mL
MIC [6]: > 256 µg/mL
MIC [7]: > 256 µg/mL
MIC [17]: 256 µg/mL
IC50 [18]: 125 µM
MIC [8]: > 256 µg/mL
MIC [19]: 16 µg/mL
MIC [20]: 512 µg/mL
Activity [21]: Non-Toxic
MIC [9]: > 256 µg/mL
MIC [10]: > 256 µg/mL
Activity [22]: Non-Toxic
MIC [11]: > 256 µg/mL
MIC [23]: 512 µg/mL
IC50 [24]: 103 µM
MIC [12]: > 256 µg/mL

COc1ccc(NC(=S)Nc2cccc(F)c2)cc1
MIC [1]: 100 µg/mL
MIC [2]: > 256 µg/mL
MIC [3]: 50 µg/mL
MIC [4]: > 256 µg/mL
MIC [5]: > 256 µg/mL
MIC [6]: > 256 µg/mL
MIC [7]: > 256 µg/mL
MIC [8]: > 256 µg/mL
MIC [9]: > 256 µg/mL
MIC [10]: > 256 µg/mL
MIC [11]: > 256 µg/mL
MIC [12]: > 256 µg/mL

COc1ccc(Nc2nnnn2-c2cccc(F)c2)cc1
MIC [13]: 128 µg/mL
MIC [14]: 16 µg/mL
MIC [15]: 16 µg/mL
MIC [2]: > 256 µg/mL
MIC [16]: 256 µg/mL
Ratio [25]: 4
MIC [4]: > 256 µg/mL
MIC [5]: > 256 µg/mL
MIC [6]: > 256 µg/mL
MIC [7]: > 256 µg/mL
MIC [17]: 64 µg/mL
IC50 [18]: 123 µM
MIC [8]: > 256 µg/mL
MIC [19]: 16 µg/mL
MIC [20]: 128 µg/mL
Activity [21]: Non-Toxic
MIC [9]: > 256 µg/mL
MIC [10]: > 256 µg/mL
Activity [22]: Non-Toxic
MIC [11]: > 256 µg/mL
MIC [23]: 256 µg/mL
IC50 [24]: 101 µM
MIC [12]: > 256 µg/mL

COc1ccc(NC(=S)Nc2ccccc2F)cc1
MIC [1]: 50 µg/mL
MIC [2]: > 256 µg/mL
MIC [3]: 50 µg/mL
MIC [4]: > 256 µg/mL
MIC [5]: > 256 µg/mL
MIC [6]: > 256 µg/mL
MIC [7]: > 256 µg/mL
MIC [8]: > 256 µg/mL
MIC [9]: > 256 µg/mL
MIC [10]: > 256 µg/mL
MIC [11]: > 256 µg/mL
MIC [12]: > 256 µg/mL

CC[C@@H](CO)NCCN[C@@H](CC)CO [ETHAMBUTOL]
MIC [1]: < 3.1 µg/mL
MIC [15]: 2 µg/mL
MIC [3]: < 3.1 µg/mL
MIC [19]: 2 µg/mL

NNC(=O)c1ccncc1 [ISONIAZID]
MIC [13]: 32 µg/mL
MIC [14]: 64 µg/mL
MIC [1]: 6.25 µg/mL
MIC [15]: 0.125 µg/mL
MIC [16]: 128 µg/mL
MIC [3]: 6.25 µg/mL
MIC [17]: 64 µg/mL
MIC [19]: 0.125 µg/mL
MIC [20]: 64 µg/mL
MIC [23]: 32 µg/mL

CO[C@H]1/C=C/O[C@@]2(C)Oc3c(C)c(O)c4c(O)c(c(/C=N/N5CCN(C)CC5)c(O)c4c3C2=O)NC(=O)/C(C)=C\C=C\[C@H](C)[C@H](O)[C@@H](C)[C@@H](O)[C@@H](C)[C@H](OC(C)=O)[C@@H]1C [RIFAMPIN]
MIC [1]: < 3.1 µg/mL
MIC [15]: 1 µg/mL
MIC [3]: < 3.1 µg/mL
MIC [19]: 1 µg/mL

CN[C@@H]1[C@H](O[C@H]2[C@H](O[C@H]3[C@H](O)[C@@H](O)[C@H](N=C(N)N)[C@@H](O)[C@@H]3N=C(N)N)O[C@@H](C)[C@]2(O)C=O)O[C@@H](CO)[C@H](O)[C@H]1O [STREPTOMYCIN]
MIC [1]: < 3.1 µg/mL
MIC [15]: 1 µg/mL
MIC [3]: < 3.1 µg/mL
MIC [19]: 1 µg/mL

Reference: ChEMBL document CHEMBL4680121, “Development of (4-methoxyphenyl)-1H-tetrazol-5-amine regioisomers as a new class of selective antitubercular agents” (Eur J Med Chem, 2020)
